ChEMBL document CHEMBL3272214, “2-Deaminoactinomycin D, synthesis and interaction with deoxyribonucleic acid” (J Med Chem, 1977)
Calls of active or inactive are those of the source. The calls are words filed in the database; no cut-off is given here. *1 amine or outer side, *2 acyl side, *3 side chain or, on linkers, in order; H or OH if unused. Where a SMILES comes first, the peptide text is derived from it. Bridges are numbered along the chain shown (N, C = ends). Roman numbers before positions name the chains, in order. [ ]: non-standard residue; d: D form. Actinocin(1to9) = Cc1c2oc3c(C)ccc(C(=O)[*:2])c3nc-2c(C(=O)[*:1])c(N)c1=O; NMeV = CN[C@H](C(=O)O)C(C)C; Sar = CNCC(=O)O

Tests used:
Escherichia coli = assay: Induction of Escherichia coli omega enzyme-mediated relaxation of Escherichia coli (RR1) pBR313 closed circular DNA at 40 X 10^-12 mol preincubated for 10 mins followed by enzyme-addition measured after 30 mins by agarose gel electrophoretic analysis
In short: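 Plasmid pBR313 was isolated from E. coli RR1 cleared lysate by agarose A50 gel filtration. 1.10 μg DNA in 80 mM potassium phosphate pH 7.6, 3 mM MgCl2, 1 mM EDTA was preincubated with drug (40×10⁻¹² mol) for 10 min at 37 °C. About 300 units of ω enzyme were added for 30 min. The reaction was stopped with EDTA and phenol/chloroform extracted. Read-out was 0.7% agarose slab gel electrophoresis with ethidium staining, compared with ethidium bromide.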

Calf thymus DNA [1] = assay: Binding affinity to calf thymus DNA assessed as change in melting temperature at 5.2 X 10^-6 M by thermal denaturation assay; format: nucleic-acid assay; settings: Bos taurus
In short: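 Calf thymus DNA filtered, concentration set by A259 (ε 6800). Drug in Me2SO diluted into 0.01 M phosphate pH 7.0. Final: drug 5.2×10⁻⁶ M, DNA 5.2×10⁻⁵ M (P), EDTA 1×10⁻⁵ M, 5% Me2SO. Equilibrated at 50 °C, then heated at 18 °C/h while absorbance was recorded. Tm corrected for volume expansion, temperature lag and baseline. ΔTm = Tm(complex) − Tm(DNA).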

L1210 [2] = assay: Inhibition of DNA synthesis in mouse L1210 cells assessed as [3H]-thymidine incorporation preincubated for 3 hrs before [3H]-thymidine addition measured after 1 hr by scintillation spectrometric analysis; format: functional; settings: read-out: ED50 (the source's name)
In short: (§1)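 L1210 cell assay run by a previously described method. Compounds were dissolved in Me2SO and diluted in growth medium to a final 1% Me2SO. The value reported is ED50.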

L1210 [3] = assay: Inhibition of RNA synthesis in mouse L1210 cells assessed as [3H]-uridine incorporation preincubated for 3 hrs before [3H]-uridine addition measured after 1 hr by scintillation spectrometric analysis; format: functional; settings: read-out: ED50 (the source's name); in short: as §1
P388 [4] = assay: Antitumor activity against mouse P388 cells allografted in mouse assessed as increase in life span at 0.108 mg/kg administered qd on day 1, 5 and 9 relative to control; format: functional; settings: P388, 24 h
In short: (§2)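 In vivo testing in tumour-bearing mice was run by the NCI Division of Cancer Treatment. Drug was given on a QD 1, 5, 9 schedule, and 15 mg/kg was the highest dose tested. Toxicity was judged by weight loss of treated animals. Activity is expressed as % increase in life-span (ILS) over untreated tumour-bearing controls.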

Calf thymus DNA [5] = assay: Binding affinity to calf thymus DNA by NMR spectroscopic analysis; format: nucleic-acid assay; settings: Bos taurus
Calf thymus DNA [6] = assay: Binding affinity to calf thymus DNA at 10:1 DNA to drug molar ratio by circular dichroism spectroscopic analysis; format: nucleic-acid assay; settings: Bos taurus
P388 [7] = assay: Antitumor activity against mouse P388 cells allografted in mouse assessed as increase in life span at 15 mg/kg administered qd on day 1, 5 and 9 relative to control; format: functional; settings: P388, 24 h; in short: as §2
P388 [8] = assay: Antitumor activity against mouse P388 cells allografted in mouse assessed as increase in life span at 1.94 mg/kg administered qd on day 1, 5 and 9 relative to control; format: functional; settings: P388, 24 h; in short: as §2
Mus musculus = assay: Toxicity in mouse allografted with mouse P388 cells assessed as weight loss at 1.94 to 15 mg/kg administered qd on day 1, 5 and 9; format: organism-based; set-up: dose 1.94-15 mg/kg
In short: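 Mice were dosed on a QD 1, 5, 9 schedule at doses up to 15 mg/kg. Toxicity was judged by weight loss of treated animals.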

SMILES | Activity (Escherichia coli) | ΔTm (Calf thymus DNA [1]) [°C] | EC50 (L1210 [2]) [µM] | EC50 (L1210 [3]) [µM] | ILS at 0.108 mg/kg (P388 [4]) [%] | Activity (Calf thymus DNA [5]) | Activity (Calf thymus DNA [6]) | ILS at 15 mg/kg (P388 [7]) [%] | ILS at 1.94 mg/kg (P388 [8]) [%] | Activity (Mus musculus)
COc1cccc2c1C(=O)c1c(O)c3c(c(O)c1C2=O)C[C@@](O)(C(C)=O)C[C@@H]3O[C@H]1C[C@H](N)[C@H](O)[C@H](C)O1 | Active | – | – | – | – | – | – | – | – | –
Cc1c2oc3c(C)ccc(C(=O)N[C@@H]4C(=O)N[C@H](C(C)C)C(=O)N5CCC[C@H]5C(=O)N(C)CC(=O)N(C)[C@@H](C(C)C)C(=O)O[C@@H]4C)c3nc-2c(C(=O)N[C@@H]2C(=O)N[C@H](C(C)C)C(=O)N3CCC[C@H]3C(=O)N(C)CC(=O)N(C)[C@@H](C(C)C)C(=O)O[C@@H]2C)c(N)c1=O [DACTINOMYCIN] (I: T[dV]P[Sar][NMeV] / II: T[dV]P[Sar][NMeV]; ester I:1-I:C, II:1-II:C; linker I:N-II:N via Actinocin(1to9)) | Active | 7.1 | 0.4 | 0.009 | 100 | – | – | – | – | –
Cc1c2oc3c(C)ccc(C(=O)N[C@@H]4C(=O)N[C@H](C(C)C)C(=O)N5CCC[C@H]5C(=O)N(C)CC(=O)N(C)[C@@H](C(C)C)C(=O)O[C@@H]4C)c3nc-2c(C(=O)N[C@@H]2C(=O)N[C@H](C(C)C)C(=O)N3CCC[C@H]3C(=O)N(C)CC(=O)N(C)[C@@H](C(C)C)C(=O)O[C@@H]2C)cc1=O | Active | 9.9 | 63 | 0.7 | – | Active | Active | 92 | 46 | Non-toxic
Cc1c2oc3c(C)ccc(C(=O)N[C@@H]4C(=O)N[C@H](C(C)C)C(=O)N5CCC[C@H]5C(=O)N(C)CC(=O)N(C)[C@@H](C(C)C)C(=O)O[C@@H]4C)c3nc-2c(C(=O)N[C@@H]2C(=O)N[C@H](C(C)C)C(=O)N3CCC[C@H]3C(=O)N(C)CC(=O)N(C)[C@@H](C(C)C)C(=O)O[C@@H]2C)c(Cl)c1=O | Active | 1.6 | 86 | 13 | – | – | Active | – | – | –
CC[n+]1c(-c2ccccc2)c2cc(N)ccc2c2ccc(N)cc21 | Active | – | – | – | – | – | – | – | – | –
Cc1c2oc3c(C)ccc(C(=O)N[C@@H]4C(=O)N[C@H](C(C)C)C(=O)N5CCC[C@H]5C(=O)N(C)CC(=O)N(C)[C@@H](C(C)C)C(=O)O[C@@H]4C)c3nc-2c(C(=O)N[C@@H]2C(=O)N[C@H](C(C)C)C(=O)N3CCC[C@H]3C(=O)N(C)CC(=O)N(C)[C@@H](C(C)C)C(=O)O[C@@H]2C)c(O)c1=O | – | 0 | > 100 | 24 | – | – | – | – | – | –
